Data as given in article PMC2780000 (Biochemistry, 2009).
Positions count from the first letter of the chain named.

How the values were obtained:
Test in all cases: aerobic spectrophotometric titration of flavin absorbance
Assay type in all cases: binding
[1] = target: T1, Class 2 dihydroorotate dehydrogenase (DHOD) from E. coli (Escherichia coli, UniProt P0A7E1, F115L/T178V)
T1 sequence (P0A7E1 1-336 F115L/T178V): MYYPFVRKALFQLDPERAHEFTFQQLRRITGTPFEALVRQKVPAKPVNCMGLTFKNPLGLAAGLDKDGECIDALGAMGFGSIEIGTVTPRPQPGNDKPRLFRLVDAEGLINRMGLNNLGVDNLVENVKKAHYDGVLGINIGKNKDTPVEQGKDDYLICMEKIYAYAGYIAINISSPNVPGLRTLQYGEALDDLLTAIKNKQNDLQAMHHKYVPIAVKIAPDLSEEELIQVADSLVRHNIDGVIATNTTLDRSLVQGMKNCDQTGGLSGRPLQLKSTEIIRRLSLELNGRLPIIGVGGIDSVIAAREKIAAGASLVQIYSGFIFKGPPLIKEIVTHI
In short: (§1)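 Enzymes (wild-type and mutants) expressed from the pAG-1 plasmid in E. coli SØ6645, purified, stored at −80 °C in 50% glycerol, and desalted into buffer before use. The oxidized enzyme in 0.1 M Tris-HCl, pH 8.5, 25 °C, was titrated aerobically with orotate in the same buffer. The flavin absorbance change (456→475 nm red-shift) vs orotate was fit to a binding equation using total enzyme and total ligand to give Kd.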

[2] = target: T2, Class 2 dihydroorotate dehydrogenase (DHOD) from E. coli (Escherichia coli, UniProt P0A7E1, T178S)
T2 sequence (P0A7E1 1-336 T178S): T1 sequence (P0A7E1 1-336 F115L/T178V) with L115F, V178S
In short: as §1

[3] = target: T3, Class 2 dihydroorotate dehydrogenase (DHOD) from E. coli (Escherichia coli, UniProt P0A7E1, F115L)
T3 sequence (P0A7E1 1-336 F115L): T1 sequence (P0A7E1 1-336 F115L/T178V) with V178T
In short: as §1

[4] = target: T4, Class 2 dihydroorotate dehydrogenase (DHOD) from E. coli (Escherichia coli, UniProt P0A7E1, F115A)
T4 sequence (P0A7E1 1-336 F115A): T1 sequence (P0A7E1 1-336 F115L/T178V) with L115A, V178T
In short: as §1

[5] = target: T5, Class 2 dihydroorotate dehydrogenase (DHOD) from E. coli (Escherichia coli, UniProt P0A7E1, S175A)
T5 sequence (P0A7E1 1-336 S175A): T1 sequence (P0A7E1 1-336 F115L/T178V) with L115F, S175A, V178T
In short: as §1

[6] = target: T6, Class 2 dihydroorotate dehydrogenase (DHOD) from E. coli (Escherichia coli, UniProt P0A7E1, T178A)
T6 sequence (P0A7E1 1-336 T178A): T1 sequence (P0A7E1 1-336 F115L/T178V) with L115F, V178A
In short: as §1

[7] = target: T7, Class 2 dihydroorotate dehydrogenase (DHOD) from E. coli (Escherichia coli, UniProt P0A7E1, F115W)
T7 sequence (P0A7E1 1-336 F115W): T1 sequence (P0A7E1 1-336 F115L/T178V) with L115W, V178T
In short: as §1

[8] = target: T8, Class 2 dihydroorotate dehydrogenase (DHOD) from E. coli (Escherichia coli, UniProt P0A7E1, T178V)
T8 sequence (P0A7E1 1-336 T178V): T1 sequence (P0A7E1 1-336 F115L/T178V) with L115F
In short: as §1

## O=C(O)c1cc(=O)[nH]c(=O)[nH]1 [orotate]
[1]
  Kd: 4.6 ± 0.3 µM
[2]
  Kd: 1.1 ± 0.4 µM
[3]
  Kd: 3.7 ± 0.3 µM
[4]
  Kd: 3.8 ± 0.5 µM
[5]
  Kd: 9.9 ± 0.9 µM
[6]
  Kd: 6.1 ± 0.8 µM
[7]
  Kd: 8.1 ± 0.4 µM
[8]
  Kd: 0.56 ± 0.04 µM
